Mdm2 ligase inh: MDM2-luciferase reporter signal enhancers, primary screen, MDM2 E3 ligase inhibitor project, cell-based, luminescence, 1536-well; hit rate 0.11% among 210,000; cell-based MDM2 ubiquitination luciferase reporter, 2 h; 0 = plate control, 100 = twice control, blank-subtracted; signal enhancement, % at 5 µM;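 active means signal enhancement of 30% or more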;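 further: luminescence tracks abundance of the self-degrading MDM2-luciferase fusion protein; higher signal means inhibition of MDM2 E3 ligase activity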
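Test system: stable mammalian line carrying autodegrading MDM2–luciferase fusion reporter; quantity: 2000 cells in each well; times: 4 h cell settling then 2 h compound exposure, 37 °C; detection: luminescence with SteadyLite reagent, 15 min at room temperature; evaluation: percent signal gain over controls, blank-subtracted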
NPY-Y2 PAM-ag: NPY-Y2 potentiators or agonists, primary screen, cell-based; hit rate 0.45% among 220,000; AID 1359, 2008; Neuropeptide Y receptor type 2 (Homo sapiens), P49146; activation, % at 3.6 µM; cells expressing NPY-Y2, potentiator/agonist read-out; in the data active means activation above about 27%;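 further: cells stimulated with NPY near EC25 plus isoproterenol at EC100; 0% = vehicle plus submaximal agonist and 100% = vehicle plus saturating agonist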
Target sequence (P49146 whole entry, looked up): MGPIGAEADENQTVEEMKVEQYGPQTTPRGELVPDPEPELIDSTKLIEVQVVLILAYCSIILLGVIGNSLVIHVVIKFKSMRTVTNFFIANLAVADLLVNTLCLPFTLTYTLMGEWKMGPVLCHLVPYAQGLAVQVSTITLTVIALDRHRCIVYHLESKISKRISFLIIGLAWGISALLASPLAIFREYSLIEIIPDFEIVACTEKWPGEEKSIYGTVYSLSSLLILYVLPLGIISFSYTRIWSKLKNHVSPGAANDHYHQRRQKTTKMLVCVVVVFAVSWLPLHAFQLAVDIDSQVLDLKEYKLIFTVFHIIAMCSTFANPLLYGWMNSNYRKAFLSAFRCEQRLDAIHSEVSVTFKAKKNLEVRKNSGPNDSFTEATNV
NPY-Y1 PAM-ag: NPY-Y1 receptor potentiators or agonists, primary screen, cell-based; NPY-Y1 expressing cells, potentiator/agonist activation; Neuropeptide Y receptor type 1 (Homo sapiens), P25929; hit rate 0.37% among 220,000; activation, % at 3.6 µM; AID 1304, 2008; in the data active means activation above about 33%, passing the limit was not always enough;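 further: cells stimulated with NPY at EC10 then isoproterenol at EC100; 0% = low agonist plus stimulus and 100% = saturating agonist plus stimulus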
NPY-Y2 antag: NPY-Y2 receptor antagonists, primary screen, cell-based; hit rate 0.99% among 140,000; Neuropeptide Y receptor type 2 (Homo sapiens), P49146; AID 793, 2007; inhibition, % at 2.7 µM; NPY-Y2 expressing cells, antagonist mode; in the data active means inhibition above about 17%;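 further: 0% = vehicle with agonist challenge and 100% = reference antagonist with challenge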
Measles CPE: compounds protecting cells from measles virus cytopathic effect, primary screen, measles RdRp inhibitor project, single point, MLSMR library, absorbance; Measles virus-infected cells, CPE protection; protection (pct of control), % at 4 µM; hit rate 1.5% among 140,000; in the data active means protection mostly above about 24%, no sharp cut-off; inactive means mostly below about 26%
NPY-Y1 antag: NPY-Y1 receptor antagonists, primary screen, cell-based. inhibition, % at 3.6 µM. Neuropeptide Y receptor type 1 (Homo sapiens), P25929. hit rate 1% among 200,000. HEK293-CNG Y1 cells, membrane potential fluorescence; NPY at EC95, then isoproterenol;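 active means inhibition above the campaign mean inhibition of all tested compounds plus 3 SD, cut at about 20% in these data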;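 further: 0% = DMSO wells given NPY plus isoproterenol and 100% = isoproterenol alone without NPY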
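Assay system: HEK293 Y1/CNG channel cell line; Doses: single compound dose of 3.6 µM, 0.4% DMSO; Timing: dye 3 h, compound 60 min room temperature, stimulation 45 min; Technique: Membrane-potential fluorescent dye readout; Measure: % inhibition of NPY effect.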
* hit, by the source's call; . = no result shown. Only some compounds are listed: those with a hit (about 2.8% of all), similar ones and a draw of the others.

SMILES	Mdm2 ligase inh	NPY-Y2 PAM-ag	NPY-Y1 PAM-ag	NPY-Y2 antag	Measles CPE	NPY-Y1 antag
CN(C)C(=O)C1C2NC(=S)N(c3ccc(Cl)cc3)C1(C)Oc1ccc(Cl)cc12 (stereo unspecified)	-8.5	89.2*	91.6*	.	.	-8.9
O=C(NCCCn1ccnc1)Nc1cccc2ccccc12	8.4	-1.2	-1.2	1.0	25.9*	-5.9
CCOC(=O)N/N=C(/C)c1ccc([N+](=O)[O-])o1	-4.7	-36.9	-3.6	0.9	83.1*	2.5
O=C(NC(c1ccc(Cl)cc1)c1c(O)ccc2ccccc12)c1ccccc1 (stereo unspecified)	-13.6	42.7*	40.5	-5.8	42.4*	-12.8
CC(C)CCNC(=O)Cn1c(NCCC(C)C)nc2c1c(=O)n(C)c(=O)n2C	.	4.3	-12.5	1.1	.	60.3*
CCn1cnc2sc(C(=O)N(Cc3ccc(N(C)C)cc3)Cc3ccco3)c(C)c2c1=O	-8.9	12.9	-6.2	5.7	55.1*	9.6
Cc1cc(Br)ccc1OCCCCNC(C)(C)C	-6.4	2.5	-11.5	6.1	3.3	-1.8
Cc1nc(Sc2ccc(Br)cc2)c(C#N)c(C)c1[N+](=O)[O-]	-16.0	-20.9	-22.8	.	.	.
COc1ccc2c(c1)sc(N)[n+]2Cc1cc(C)cc2cccnc12	-9.3	-5.5	-58.4	47.7*	4.9	49.1*
COc1ccc(CC(=O)Nc2c3c(nn2-c2cccc(Cl)c2)CS(=O)(=O)C3)cc1	-15.3	6.1	6.0	7.9	2.5	14.1
COc1ccccc1-n1c(SCC(N)=O)nnc1-c1ccccc1	-5.7	12.3	13.3	4.3	5.5	-4.2
CCC(Sc1nc2c(cnn2-c2ccccc2)c(=O)[nH]1)C(=O)OC (stereo unspecified)	-1.5	-17.2	5.2	0.8	9.5	-0.4
COc1ccc2c(c1)Cc1sc(NC(=O)c3ccco3)nc1-2	1.7	-2.4	3.9	1.6	1.9	-6.7
O=C(/C=C/c1ccc(Cl)cc1)NC(=S)NN1CCCCC1c1cccnc1 (stereo unspecified)	-17.5	-5.7	-33.6	39.9*	24.2	1.9
N#Cc1nc(COc2ccc(Br)cc2)oc1N1CCCC1	-13.7	-49.3	-23.4	22.3*	41.6	27.3*
CCOc1ncccc1C(=O)N1CCN(c2cc(Cl)ccc2C)CC1	-0.9	-7.2	3.1	.	.	7.1
CCCCn1c(NCc2ccc3c(c2)OCO3)nc2ccccc21	0.9	-0.9	-18.9	15.2	13.2	20.1*
Cc1ccsc1/C=C1\SC(N2CC(C)OC(C)C2)=NC1=O (stereo unspecified)	.	4.5	-0.8	1.9	17.3	2.8
Cc1nccc(-c2ccc(-n3cnc4ccccc43)cc2)n1	-12.0	-4.3	-12.8	4.2	28.6*	1.6
Clc1ccc(-c2cc(COc3ccccc3)on2)cc1	-11.9	2.8	-33.1	.	.	10.1
CC(C)(CO)NCC(O)COc1ccc2c(c1)CCC2 (stereo unspecified)	.	88.4*	100.6*	2.8	11.4	-13.2
CCN(CC)CCn1c(=N)n(CCOc2ccccc2)c2ccccc21	-9.0	-12.6	-13.3	34.7*	23.8	29.9*
Cc1noc(C)c1COc1ccc(C(=O)NCc2ccccn2)cc1	68.4*	-5.1	-3.1	-0.3	3.7	2.4
COc1ccc(Nc2ccc(C(N)=O)cc2[N+](=O)[O-])cc1	-7.0	5.5	9.1	.	.	4.6
CS/C(=N/S(=O)(=O)c1ccc(C)cc1)c1ccccc1	-9.2	2.7	-6.9	-1.5	17.9*	6.1
SMILES	Mdm2 ligase inh	NPY-Y2 PAM-ag	NPY-Y1 PAM-ag	NPY-Y2 antag	Measles CPE	NPY-Y1 antag
CCOC(=O)CC(NC(=O)Cn1nnc(-c2ccccc2Cl)n1)c1ccc(OC)cc1 (stereo unspecified)	-23.9	5.0	-8.8	.	.	-3.8
Cc1cccc(NS(=O)(=O)c2cc(NC(=O)CC(=O)c3ccc([N+](=O)[O-])cc3)ccc2C)c1	-7.0	-4.0	2.6	.	.	-6.6
Cc1cc(C)n(C(=O)/C=C/c2cccs2)n1	-2.3	-22.2	9.5	.	.	.
CCCCCCOc1ccc(/C(N)=N/O)cc1	-7.8	99.3*	83.7*	3.3	1.9	-10.7
N#CCOc1nc(N2CCCCC2)nc(N2CCCCC2)n1	-11.9	25.0	17.0	.	.	-0.7
O=c1[nH]cnc(O)c1C(c1cccc([N+](=O)[O-])c1)c1c(O)nc[nH]c1=O	-6.6	2.0	-0.1	.	.	.
COC(=O)CC1COc2ccccc2N1C(=O)c1cccc(Cl)c1 (stereo unspecified)	-1.4	-10.4	23.5	2.0	26.2*	7.4
COc1cccc(CN2CCC(N(CCc3ccccc3)Cc3ccccc3)CC2)c1OC	9.9	-1.5	-30.4	30.9*	3.3	34.5*
CCCC/C(O)=C1\C(=O)CC(C)(C)CC1=NCCCCCC(=O)O	-16.7	-2.0	2.5	.	.	2.3
COC(=O)c1ccc(C(C(=O)NC2CCCCC2)N(CCc2ccccc2)C(=O)Cc2cccs2)cc1 (stereo unspecified)	4.5	10.8	-16.9	1.8	3.3	2.2
O=C1OC(c2ccccc2)/C(=C(/O)c2ccccc2)C1=O (stereo unspecified)	-15.7	62.4*	102.6*	4.8	19.0	0.0
CC(=O)Nc1nc2ccccc2n1CCN(C)C	-15.4	-12.8	-10.3	0.1	27.9	4.6
OCCNCCCCOc1ccc(F)cc1	5.2	4.9	13.5	0.8	48.5*	-2.0
COc1cc2c(cc1OC)-c1cc(NC3CCCCCC3)nc(=O)n1CC2	-12.1	-3.1	-19.7	42.6*	17.9	48.8*
Cc1nc(=O)cc(-c2ccccc2)n1-c1ccccc1	-5.5	17.6	14.9	1.4	36.3*	0.1
Cc1nn(-c2nc3ccccc3s2)c(C)c1Oc1ccccc1O	-20.0	14.4	18.4	-2.0	43.8*	-6.9
CNS(=O)(=O)c1cc(NC(C)=O)c(C)cc1C	-2.6	-1.9	-12.5	1.1	8.4	-0.1
COc1cc2c(cc1OC)-c1cc(N3CCc4ccccc43)nc(=O)n1CC2	-6.2	-26.8	-16.9	.	.	.
Cc1nn(Cc2ccc(F)cc2)c(C)c1NC(=O)c1cnn2c1NC(c1cccs1)CC2C(F)(F)F (stereo unspecified)	2.0	24.3	30.0	-3.5	2.1	-6.1
CCCN1CC(O)=C(C#N)C1=O	-6.2	3.2	19.7	.	.	-0.4
COC(=O)c1ccc(COc2ccccc2/C=N/O)o1	-13.1	-1.3	1.5	.	.	.
Cc1cc(-c2csc(NC(=O)c3ccc(=O)[nH]c3)n2)c(C)n1Cc1ccco1	-10.3	-19.0	-3.5	.	.	.

Source: PubChem (several laboratories)
